In ChEMBL document CHEMBL1137875, “The identification and optimization of 2,4-diketobutyric acids as flap endonuclease 1 inhibitors” (Bioorg Med Chem Lett, 2004) one finds IC50 data, which are given here for 35 compounds.

For experiment [1], the target named is T1, DNA excision repair protein ERCC-5 (Homo sapiens, UniProt P28715).
T1 sequence (P28715 whole entry): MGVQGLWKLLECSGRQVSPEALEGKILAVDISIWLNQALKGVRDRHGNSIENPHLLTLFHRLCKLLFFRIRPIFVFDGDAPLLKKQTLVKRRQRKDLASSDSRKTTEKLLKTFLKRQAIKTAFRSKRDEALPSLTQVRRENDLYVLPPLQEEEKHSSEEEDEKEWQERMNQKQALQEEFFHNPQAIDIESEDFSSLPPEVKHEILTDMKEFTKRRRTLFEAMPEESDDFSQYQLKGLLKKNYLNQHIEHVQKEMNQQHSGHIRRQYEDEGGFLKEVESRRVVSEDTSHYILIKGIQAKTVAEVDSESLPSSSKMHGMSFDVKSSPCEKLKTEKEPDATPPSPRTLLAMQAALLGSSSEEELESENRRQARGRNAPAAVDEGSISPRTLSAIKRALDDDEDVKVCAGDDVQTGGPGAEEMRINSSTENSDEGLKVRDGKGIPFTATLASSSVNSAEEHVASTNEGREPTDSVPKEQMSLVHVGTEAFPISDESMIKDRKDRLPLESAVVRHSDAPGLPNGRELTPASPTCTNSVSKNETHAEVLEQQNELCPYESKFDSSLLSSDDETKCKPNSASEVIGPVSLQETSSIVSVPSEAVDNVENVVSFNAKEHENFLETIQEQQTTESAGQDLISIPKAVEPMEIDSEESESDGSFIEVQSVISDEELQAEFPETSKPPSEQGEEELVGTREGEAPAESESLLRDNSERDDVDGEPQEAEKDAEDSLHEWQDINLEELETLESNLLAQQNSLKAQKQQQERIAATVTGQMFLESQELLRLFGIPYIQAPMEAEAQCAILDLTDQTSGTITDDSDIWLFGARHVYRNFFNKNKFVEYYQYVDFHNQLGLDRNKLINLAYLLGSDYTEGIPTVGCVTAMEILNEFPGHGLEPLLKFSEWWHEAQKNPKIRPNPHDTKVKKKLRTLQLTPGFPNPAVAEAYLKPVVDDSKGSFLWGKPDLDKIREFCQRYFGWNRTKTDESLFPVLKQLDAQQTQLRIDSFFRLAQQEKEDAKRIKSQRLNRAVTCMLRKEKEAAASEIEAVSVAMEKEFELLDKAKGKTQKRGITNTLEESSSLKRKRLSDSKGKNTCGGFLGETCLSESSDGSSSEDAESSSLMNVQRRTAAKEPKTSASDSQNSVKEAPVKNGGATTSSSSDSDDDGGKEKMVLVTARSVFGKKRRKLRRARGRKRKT
Nature of the experiment: Concentration required for 50% inhibition of Xeroderma pigmentosum G. In a few lines: (§1)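 Fluorescence nuclease assay with 5 pmol BVT substrate in buffer at pH 8.0 containing 10 mM MgCl₂, 0.5 mM 2-mercaptoethanol, BSA and circular plasmid. Enzyme was 180 U FEN1 or 50 ng XPG. Reactions ran 90 min at room temperature and were stopped with 0.025% SDS/12.5 mM EDTA. Fluorescence was read at 485 nm excitation/538 nm emission.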

Another experiment addresses Flap endonuclease 1 (Homo sapiens, UniProt P39748). Description: Concentration required for 50% inhibition of Flap endonuclease-1. A digest of the protocol: as §1

Sequence of Flap endonuclease 1 (P39748 whole entry): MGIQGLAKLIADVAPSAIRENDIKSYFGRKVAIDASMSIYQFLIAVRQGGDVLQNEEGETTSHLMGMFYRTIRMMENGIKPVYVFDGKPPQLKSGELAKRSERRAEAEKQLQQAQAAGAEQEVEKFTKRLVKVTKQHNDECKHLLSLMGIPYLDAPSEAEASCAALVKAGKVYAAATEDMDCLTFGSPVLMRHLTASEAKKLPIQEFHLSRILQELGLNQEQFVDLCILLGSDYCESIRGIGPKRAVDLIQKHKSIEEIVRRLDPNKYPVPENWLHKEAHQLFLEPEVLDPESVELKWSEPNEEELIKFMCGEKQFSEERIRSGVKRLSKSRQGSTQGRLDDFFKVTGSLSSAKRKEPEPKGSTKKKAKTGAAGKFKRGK

Turning to `O=C(O)C(=O)CC(=O)c1ccco1`, the IC50 – broadly, the midpoint of a concentration-inhibition curve – in experiment [1] stood at 41 µM; on Flap endonuclease 1 it was 64.2 µM.
Consider `O=C(CC(=O)c1nnn[nH]1)c1ccc(Oc2ccccc2)cc1`, for which the IC50 in experiment [1] amounted to 97 µM; on Flap endonuclease 1, 63.2 µM.
The like results for `C=C(CC(=O)c1ccc(Oc2ccccc2)cc1)C(=O)O` were, in that order, over 100 µM and over 100 µM.
As to `O=C(O)C(=O)Cc1ncc(-c2ccccc2)s1`, the IC50 was 31.7 µM in experiment [1] and 46.4 µM against Flap endonuclease 1.
The corresponding values for `O=C(CC(=O)c1cc(=O)[nH]o1)c1ccc(Oc2ccccc2)cc1` are over 100 µM and over 100 µM.
With `O=C(O)C(=O)CC(=O)c1ccc(-c2ccccc2)s1`, the IC50 in experiment [1] was found to be 1.85 µM; against Flap endonuclease 1 it was 7.65 µM.
The like results for `COc1ccc(-c2ccc(Cl)c(C(=O)CC(=O)C(=O)O)c2)cc1` were, in that order, 0.57 µM and 0.19 µM.
For the compound `O=C(O)C(=O)CC(=O)c1ccc(-c2ccc(OC(F)(F)F)cc2)s1`, the values for the IC50 (in experiment [1]; on Flap endonuclease 1) were 0.31 µM and 0.44 µM, respectively.
For `O=C(O)C(=O)CC(=O)c1ccc(-c2ccc(Cl)cc2)o1`, the IC50 in experiment [1] is 0.98 µM; at Flap endonuclease 1, 10.8 µM.
Take `O=C(O)C(=O)CC(=O)c1ccc(-c2ccc(Cl)cc2)cc1Cl`: the values for the IC50 (in experiment [1]; against Flap endonuclease 1) were 1.77 µM and 0.41 µM, respectively.
Take `O=C(O)C(=O)CC(=O)c1cccs1`: the IC50 in experiment [1] was 38.7 µM; against Flap endonuclease 1, 10.1 µM.
In the case of `O=C(O)C(=O)CC(=O)c1cccc(Cl)c1`, the figures for the IC50 (in experiment [1]; on Flap endonuclease 1) were 13.1 µM and 6.96 µM, respectively.
As to `O=C(O)C(=O)CC(=O)c1c(Cl)cccc1Cl`, the half-maximal inhibitory concentration (IC50) in experiment [1] was over 100 µM; on Flap endonuclease 1, 37.9 µM.
The corresponding values for `O=C(O)C(=O)CC(=O)c1ccc(-c2ccccc2Cl)o1` are 1.85 µM and 12.2 µM.
The like results for `CC(C)(C)c1ccc(-c2ccc(C(=O)CC(=O)C(=O)O)o2)cc1` were, in that order, 3.13 µM and 13.5 µM.
As to `COc1ccc(-c2cccc(C(=O)CC(=O)C(=O)O)c2)cc1`, the IC50 amounted to 1.59 µM in experiment [1] and 1.36 µM against Flap endonuclease 1.
The corresponding values for `O=C(O)C(=O)CC(=O)c1ccc(Oc2ccccc2)cc1` are 1.87 µM and 1.75 µM.
The corresponding values for `O=C(O)C(=O)CC(=O)c1cccc(-c2ccccc2)c1` are 3.24 µM and 3.62 µM.
The like results for `O=C(O)C(=O)CC(=O)c1cccc(Cl)c1Cl` were, in that order, 22.1 µM and 17.7 µM.
With `Cc1ccccc1C(=O)CC(=O)C(=O)O`, the results for the IC50 (in experiment [1]; against Flap endonuclease 1) were 54.5 µM and 12.9 µM, respectively.
Take `O=C(O)C(=O)CC(=O)c1cccc(Oc2ccccc2)c1`: the IC50 was 5.44 µM in experiment [1] and 7.31 µM against Flap endonuclease 1.
The like results for `O=C(O)C(=O)CC(=O)c1ccc(Cl)cc1Cl` were, in that order, 9.85 µM and 5.53 µM.
The corresponding values for `O=C(O)C(=O)CC(=O)c1cc(Cl)ccc1Cl` are 7 µM and 1.82 µM.
Take `O=C(O)C(=O)CC(=O)c1cc(-c2ccccc2)ccc1Cl`: the values for the IC50 (in experiment [1]; at Flap endonuclease 1) were 1.13 µM and 0.33 µM, respectively.
With `O=C(O)C(=O)CC(=O)c1ccccc1`, the IC50 in experiment [1] turned out to be 75.4 µM; on Flap endonuclease 1 it was 24.9 µM.
Turning to `O=C(O)C(=O)CC(=O)c1ccc(-c2ccccc2)cc1`, the IC50 in experiment [1] is 1.6 µM; at Flap endonuclease 1, 3.5 µM.
The corresponding values for `O=C(CC(=O)c1nnn[nH]1)c1ccc(-c2ccccc2)cc1` are over 100 µM and over 100 µM.
The like results for `CCOc1ccc(-c2ccc(C(=O)CC(=O)C(=O)O)o2)cc1` were, in that order, 1.4 µM and 11.3 µM.
The like results for `COc1ccc(Cn2nnnc2C(=O)CC(=O)c2ccc(-c3ccccc3)cc2)cc1` were, in that order, 52.4 µM and 34.3 µM.
Consider `O=C(O)C(=O)CC(=O)c1ccc(-c2ccc(Cl)c(F)c2)s1`, for which the IC50 in experiment [1] amounted to 0.9 µM; on Flap endonuclease 1, 0.57 µM.
The like results for `O=C(O)C(=O)CC(=O)c1ccccc1Cl` were, in that order, 38.1 µM and 3.51 µM.
Take `O=C(O)C(=O)CC(=O)c1ccccc1F`: the IC50 in experiment [1] was 78.5 µM; against Flap endonuclease 1, 14.5 µM.
The like results for `O=C(c1ccc(Oc2ccccc2)cc1)c1ncc2cccnc2c1O` were, in that order, over 100 µM and 29 µM.
Regarding `O=C(O)C(=O)CC(=O)c1ccc(Cl)cc1`, the IC50 was determined as 12.7 µM in experiment [1] and 19.3 µM against Flap endonuclease 1.
Take `O=C(O)C(=O)CC(=O)c1ccc(-c2ccccc2)o1`: the IC50 in experiment [1] came out at 1.81 µM; against Flap endonuclease 1 it was 1.66 µM.
